From PubChem BioAssay
Kir21 inh: blocks the mouse Kir2.1 inward-rectifier potassium channel; P35561; HEK293-Kir2.1, FluxOR thallium flux fluorescence; stronger effect = lower value; B-score at 10 µM; hit rate 0.85% among 310,000; AID 1672;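 active = fluorescence ratio B-score at or below minus 3 SD of library scores, with starting-brightness B-score within 2 SD, cut at about -4.2 in these data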;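 also: channel flux triggered by added potassium and thallium sulfate stimulus; B-score of peak minus minimum fluorescence over baseline after thallium stimulus; more negative B-score means stronger Kir2.1 block with less thallium influx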
KCNK9 block: inhibitors of human KCNK9 two-pore domain potassium channel; Q9NPC2; HEK293 KCNK9, FluxOR thallium flux fluorescence; stronger effect = lower value; B-score at 10 µM; hit rate 1.2% among 310,000;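 active = ratio B-score over 3 SD below the library mean, with starting fluorescence within 5 SD of its mean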;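 also: negative B-score means less thallium flux so channel inhibition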
hERG rescue: hERG (human) protection from proarrhythmic block; activation (rescue from dofetilide block), less the hit threshold, % at 10 µM; CHO-hERG, FluxOR thallium flux, dofetilide IC70 present; AID 1511; Q12809; hit rate 0.51% among 310,000;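 active = activation above the mean of controls blocked by dofetilide plus 5 SD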;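 also: thallium influx through hERG after potassium depolarization seen as dye fluorescence rise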
Target sequence (Q12809 whole entry, looked up): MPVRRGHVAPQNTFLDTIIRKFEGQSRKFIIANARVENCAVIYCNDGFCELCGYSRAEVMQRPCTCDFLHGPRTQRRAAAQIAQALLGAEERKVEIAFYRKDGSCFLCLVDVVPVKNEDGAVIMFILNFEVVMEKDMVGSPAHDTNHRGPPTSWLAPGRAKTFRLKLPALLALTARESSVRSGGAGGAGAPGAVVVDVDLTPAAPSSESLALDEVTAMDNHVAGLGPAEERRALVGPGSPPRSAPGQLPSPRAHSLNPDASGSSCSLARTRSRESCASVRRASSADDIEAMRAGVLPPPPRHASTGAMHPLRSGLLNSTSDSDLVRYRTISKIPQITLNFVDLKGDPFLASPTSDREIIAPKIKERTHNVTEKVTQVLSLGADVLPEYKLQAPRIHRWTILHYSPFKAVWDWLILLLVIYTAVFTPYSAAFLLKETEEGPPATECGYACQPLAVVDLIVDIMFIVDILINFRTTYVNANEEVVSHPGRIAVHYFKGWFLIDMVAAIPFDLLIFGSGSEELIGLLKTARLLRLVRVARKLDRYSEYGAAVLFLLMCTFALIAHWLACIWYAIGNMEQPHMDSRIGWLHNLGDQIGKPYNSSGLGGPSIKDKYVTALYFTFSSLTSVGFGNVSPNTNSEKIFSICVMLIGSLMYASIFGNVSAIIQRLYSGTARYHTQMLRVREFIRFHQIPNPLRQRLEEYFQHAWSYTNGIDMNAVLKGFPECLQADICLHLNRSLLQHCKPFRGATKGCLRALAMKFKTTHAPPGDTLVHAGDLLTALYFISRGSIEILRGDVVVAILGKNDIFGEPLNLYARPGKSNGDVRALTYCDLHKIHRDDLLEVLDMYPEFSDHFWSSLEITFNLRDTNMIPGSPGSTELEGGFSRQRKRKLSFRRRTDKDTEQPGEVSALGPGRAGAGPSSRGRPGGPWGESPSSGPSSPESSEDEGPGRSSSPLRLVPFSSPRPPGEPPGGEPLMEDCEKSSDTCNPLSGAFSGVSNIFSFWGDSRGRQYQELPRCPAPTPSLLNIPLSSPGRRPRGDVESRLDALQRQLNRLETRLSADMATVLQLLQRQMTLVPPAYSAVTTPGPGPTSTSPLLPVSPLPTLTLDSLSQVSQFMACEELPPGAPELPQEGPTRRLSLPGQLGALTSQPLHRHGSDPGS
KCNQ1 pot: potentiators or activators of human KCNQ1 potassium channel | hit rate 0.35% among 310,000 | B-score at 10 µM | P51787 | CHO-K1 KCNQ1, thallium flux FluxOR fluorescence; stronger effect = higher value;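 active = fluorescence ratio B-score, a plate-corrected score, at least three library SD, with initial intensity B-score within 5 SD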
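Medium – assay buffer, equal DMSO in all wells · Material – CHO-K1 cell line with stable KCNQ1 potassium channel expression · Signal – kinetic FluxOR thallium fluorescence, 10-s 1-Hz baseline, 110-s post-stimulus read · Compound – single concentration per compound, DMSO matched to controls · Schedule – 37 °C overnight plating, 90-min dark dye load, 20-min compound pretreatment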
KCNK3 inh: human KCNK3 channel inhibition, primary screen; O14649; CHO-KCNK3 thallium flux, FluxOR fluorescence; stronger effect = lower value; B-score at 10 µM; hit rate 0.84% among 340,000;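 active = B-score under library mean minus 4 SD, starting fluorescence ratio at most library mean plus 5 SD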;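 also: more negative B-score means stronger inhibition of thallium flux through KCNK3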
KCNQ1 block: human KCNQ1 channel inhibition. P51787. CHO-K1 KCNQ1, FluxOR thallium flux fluorescence; stronger effect = higher value. hit rate 1.3% among 310,000. B-score at 10 µM;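 active = compounds whose thallium flux B-score, printed positive for inhibition, exceeds three library SD while starting fluorescence stays within three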;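 also: channel opened by potassium depolarization with thallium stimulus after 20 min compound exposure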
KCNK9 block conf: human KCNK9 inhibitor confirmation; shares compounds with KCNK9 block; HEK293 KCNK9 cells, FluxOR thallium flux fluorescence; inhibition, % at 10 µM; hit rate 43% among 4,900; AID 492992;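 active = thallium signal inhibited by more than 5 SD of the compound-free buffer control wells, on both duplicate plates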;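 also: 0% = assay buffer control wells without compound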
Kir21 sel: tests whether KCNK9 modulators also affect mouse Kir2.1; shares compounds with KCNK9 block; Kir2.1 cells, FluxOR thallium flux fluorescence; inhibition, % at 10 µM; hit rate 4% among 4,900; AID 492993;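 active = thallium signal drop more than 5 SD beyond the mean of the no-compound control wells, seen in both duplicate plates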;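 also: signal is fluorescence rise after thallium addition divided by baseline fluorescence; plate controls were assay buffer only for no effect and full block by chlorpromazine control for full effect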
HEK293 Tl ctr: non-induced cell nonspecific activity of KCNK9 modulators. non-induced KCNK9-HEK293, FluxOR thallium flux. shares compounds with KCNK9 block. hit rate 40% among 4,900. inhibition, % at 10 µM;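 active = thallium signal drop beyond 5 SD of the untreated control mean, on both duplicate plates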;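 also: plate controls were buffer only IC0 wells for no effect and SID17386958 at its maximal inhibitory level for full effect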
KCNK3 inh conf: human KCNK3 channel inhibition, confirmation assay | shares compounds with KCNK3 inh | CHO-KCNK3 thallium flux, FluxOR fluorescence; 0% buffer, 100% carvedilol maximal block | ratio percent of control, % at 10 µM | hit rate 99% among 2,400 | AID 651638;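 active = ratio percent of control, averaged over triplicates, above buffer control mean plus 5 SD, cut at about 64% in these data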;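 also: ratio is the fluorescence rise from min to max over baseline after thallium stimulus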
KCNK3 noninduced: counter-screen for KCNK3 inhibitors: effect in non-induced cells. shares compounds with KCNK3 inh. hit rate 40% among 2,400. AID 651747. thallium flux ratio (lower = more inhibition) at 10 µM. non-induced KCNK3 parental cells, FluxOR thallium flux; stronger effect = lower value;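 active = thallium flux ratio, averaged over three wells, more than 5 SD below the buffer control mean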;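 also: host cells are CHO cells without KCNK3 induction; ratio is peak minus trough fluorescence over baseline then normalized to buffer controls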
Starred values were filed as active, the others as inactive; i = inactive; · = no result given. The list is not random: actives were taken first. Their share in the collection is about 3.8%.

SMILES | Kir21 inh | KCNK9 block | hERG rescue | KCNQ1 pot | KCNK3 inh | KCNQ1 block | KCNK9 block conf | Kir21 sel | HEK293 Tl ctr | KCNK3 inh conf | KCNK3 noninduced
COc1ccc(C)cc1NC(=O)c1cccc(C(=O)Nc2cc(C)ccc2OC)n1 | 0.28 | -15.5* | -8.4 | i | i | i | 61.0%* | i | 31.5%* | 107.3* | i
CCOC(=O)N1CCC(N2Cc3cccc(C(=O)N4CC(C)CC(C)C4)c3C2=O)CC1 (configuration not stated) | 1.13 | i | -4.5 | i | i | i | · | · | · | · | ·
CCCCOc1ccc(/C=C/C(=O)OCC(=O)NC2CCS(=O)(=O)C2)cc1OCC (configuration not stated) | -0.83 | i | -10.6 | i | i | i | · | · | · | · | ·
CC(Cc1cccs1)NC(=O)Nc1ccc(Cl)c(Cl)c1 (configuration not stated) | -0.04 | -15.8* | -12.1 | i | -12.7* | i | 61.5%* | i | 42.5%* | 110.3* | 0.158*
O=C(N1CCOCC1)N1c2ccccc2Sc2ccccc21 | -2.94 | i | -0.8 | i | i | i | · | · | · | · | ·
CCOC(=O)C1CCN(c2nc(-c3ccc(C)cc3)nc3ccccc23)CC1 | 0.22 | -8.16* | -14.9 | i | -9.21* | i | 48.5%* | i | 30.0%* | 108.3* | i
Cc1ccc(COn2c(-c3ccc(Cl)cc3Cl)nc3ncccc32)cc1 | -5.12* | -11.2* | -15.3 | i | -9.6* | i | 55.5%* | i | 42.0%* | 120.0* | 0.146*
Fc1ccc(-c2csc3ncnc(N4CCN(c5ccccc5)CC4)c23)cc1 | -0.8 | -13.3* | -5.9 | i | -10.1* | i | i | i | 29.5%* | 117.0* | i
CCN(CC)C(=O)Oc1ccc2oc(=O)cc(-c3cc4cccc(OC)c4o3)c2c1 | 0.03 | -18.2* | -16.6 | i | -9.96* | i | 80.0%* | i | 34.0%* | 104.3* | i
CN(CC(=O)NCCCc1ccccc1)Cc1ccc(Br)cc1 | -2.86 | i | -11.3 | i | i | i | · | · | · | · | ·
Cn1c(=O)[nH]c(=O)c2c1nc(N1CCCCC1)n2C/C=N/NC(=O)c1cc(Br)ccc1O | 1.33 | i | -8.1 | i | i | i | · | · | · | · | ·
CN1CCN(NC(=O)c2ccc(Cl)c([N+](=O)[O-])c2)CC1 | 0.24 | i | -1.0 | i | i | i | · | · | · | · | ·
O=C(/C=C/c1ccc(N2CCC(c3ccccc3)=N2)cc1)c1ccccc1 | -10.3 | i | -16.2 | i | · | i | · | · | · | · | ·
CCn1c(SCC(=O)NC(=O)NCc2ccco2)nnc1-c1cccs1 | -2.47 | i | -6.1 | i | i | i | · | · | · | · | ·
CCCOC(=O)c1ccc(NC(=O)c2ccccc2[N+](=O)[O-])cc1 | 1.23 | -8.18* | -5.2 | i | -8.8* | i | 48.5%* | i | i | 104.7* | i
CN(CC(=O)Nc1cccc(C(F)(F)F)c1)Cc1ccccc1 | -0.92 | -14.9* | -8.2 | i | -12.5* | i | 63.5%* | i | 41.0%* | 106.3* | i
O=C(Nc1ccccc1)Nc1cccc2ccccc12 | -0.06 | i | -7.4 | i | i | i | · | · | · | · | ·
Cc1ccc(C)c(NC(=O)C2CCCC2)c1 | -0.42 | i | -5.3 | i | i | i | · | · | · | · | ·
O=C(CCCSc1nnc(SCCCC(=O)c2ccc(F)cc2)s1)c1ccc(F)cc1 | -0.2 | i | -17.8 | i | -10.7* | i | i | i | i | 100.0* | i
Cc1ccc(NC(=O)c2cccc3c2C(=O)N(C2CCCCC2)C3)cc1 | 0.99 | -9.56* | -9.6 | i | -9.41* | i | 32.0%* | i | 26.0%* | 117.3* | i
CCc1ccc(NC(=O)c2sccc2-n2cccc2)cc1 | 0.08 | -8.62* | -14.9 | i | -11.7* | i | 59.0%* | i | 40.5%* | 100.0* | 0.153*
CCc1noc(C)c1C(=O)N1CCSC1=Nc1cccc(Cl)c1C | -3.46 | -8.93* | -16.7 | i | -11* | 6* | 63.5%* | i | 42.0%* | 113.3* | i
CC(C)C1OC(c2cccc(NC(=O)c3cccs3)c2)OCC1(C)C (configuration not stated) | 1.31 | -8.48* | -16.6 | i | -9.48* | i | 50.0%* | i | 44.0%* | 114.0* | 0.156*
Oc1ccc(/C=N/Nc2ncc(Cl)cc2Cl)cc1 | -1.1 | i | -1.2 | i | i | i | · | · | · | · | ·
COc1ccccc1C(CCN(Cc1cccs1)C(C)=O)c1ccco1 (configuration not stated) | -2.28 | -9.32* | -13.5 | i | -13.3* | i | 40.0%* | i | 33.5%* | 105.3* | i
SMILES | Kir21 inh | KCNK9 block | hERG rescue | KCNQ1 pot | KCNK3 inh | KCNQ1 block | KCNK9 block conf | Kir21 sel | HEK293 Tl ctr | KCNK3 inh conf | KCNK3 noninduced
COc1cccc(-c2nn(-c3ccccc3)cc2/C=C\C(=O)c2cccs2)c1 | 0.05 | -9.47* | -7.1 | i | -11.5* | i | 39.0%* | i | 30.5%* | 88.7* | i
Cc1cccc(NC(=S)NCCC(c2ccccc2)c2ccccc2)c1 | -0.6 | i | -17.8 | i | i | i | · | · | · | · | ·
O=C(CSc1ncc(C(F)(F)F)cc1Cl)N1CCN(S(=O)(=O)c2ccccc2)CC1 | -0.35 | i | -9.6 | i | i | i | · | · | · | · | ·
CC(C)N(Cc1ccccc1)C(=S)Nc1cccnc1 | 0.02 | i | 0.3 | i | i | i | · | · | · | · | ·
CC1=NOC(=O)/C1=C\c1ccc(-c2cccc(Cl)c2)o1 | -1.26 | i | -11.9 | i | i | i | i | i | i | · | ·
CCOC(=O)c1sc(-c2ccccc2)cc1NC(=O)CSc1nnnn1C | 1.96 | -10.7* | -5.8 | i | -11.9* | i | 52.5%* | i | 34.5%* | 86.7* | i
COc1cc2c(cc1OC)C(c1cccc([N+](=O)[O-])c1)N(C(=O)c1ccc(F)cc1)CC2 (configuration not stated) | 0.41 | -17.1* | -12.4 | i | -10.9* | 11* | 74.0%* | i | 37.5%* | 96.0* | 0.155*
CCOC(=O)N1CCN(Cc2nc(CC3CC3)no2)CC1 | 0.72 | i | -9.1 | i | i | i | · | · | · | · | ·
